For experiment [1], the target named is Fibroblast growth factor 1 (Homo sapiens, UniProt P05230). In words: Binding affinity for human fibroblast growth factor 1 in surface plasmon resonance (SPR) assay. Put shortly:
(§1)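 SPR solution affinity format: growth factor pre-equilibrated with ligand in solution, mixture passed over a heparin-immobilized sensor chip. Free (unbound) growth factor binding to heparin raises the SPR response and gives its concentration. Kd calculated from the decline in free growth factor concentration versus ligand concentration. Values are mean and SD of at least two independent measurements.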
A general note: SPR reads the build-up and loss of mass on a sensor chip optically.

The target in experiment [2] is T1, Fibroblast growth factor 2 (Homo sapiens, UniProt P09038). Put plainly: Binding affinity for human fibroblast growth factor 2 in surface plasmon resonance (SPR) assay. Summed up: as §1
T1 sequence (P09038 143-288 limits assumed): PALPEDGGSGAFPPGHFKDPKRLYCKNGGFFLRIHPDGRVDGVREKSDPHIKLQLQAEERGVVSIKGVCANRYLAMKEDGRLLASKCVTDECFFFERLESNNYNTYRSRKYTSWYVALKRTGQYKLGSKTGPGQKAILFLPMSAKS
Experiment [3] deals with T1, Fibroblast growth factor 2. In words: Binding affinity for human fibroblast growth factor 2 in surface plasmon resonance (SPR) assay (No binding). Summed up: as §1

This is an account of results in ChEMBL document CHEMBL1147561, “Application of the four-component Ugi condensation for the preparation of sulfated glycoconjugate libraries” (Bioorg Med Chem Lett, 2004).

A word on the Kd: it is the equilibrium constant for the complex coming apart. High values mean a looser complex, low ones a tighter complex.

Each structure is given as a SMILES string.

Sequence of Fibroblast growth factor 1 (P05230 whole entry): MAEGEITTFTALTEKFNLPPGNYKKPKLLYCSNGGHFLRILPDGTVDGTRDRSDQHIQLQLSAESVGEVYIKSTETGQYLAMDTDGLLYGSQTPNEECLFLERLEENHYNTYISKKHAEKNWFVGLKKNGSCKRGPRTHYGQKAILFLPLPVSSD

For `CO[C@H]1O[C@@H](COCC(=O)N(CCS(=O)(=O)O)CC(=O)NC2CCCCC2)[C@@H](OS(=O)(=O)O)[C@H](OS(=O)(=O)O)[C@H]1OS(=O)(=O)O`, the Kd in experiment [1] stood at 296 µM; in experiment [2], 551 µM.

Take `O=C(CN(Cc1ccccc1)C(=O)C1OC(OS(=O)(=O)O)C(OS(=O)(=O)O)C(OS(=O)(=O)O)C1OS(=O)(=O)O)NC1CCCCC1` (centres undefined): the figures for the Kd in experiment [1] and in experiment [2] were 122 µM and 254 µM, respectively.

`O=C(CN(CCOS(=O)(=O)O)C(=O)C1OC(OS(=O)(=O)O)C(OS(=O)(=O)O)C(OS(=O)(=O)O)C1OS(=O)(=O)O)NC1CCCCC1` (centres undefined): the values for the Kd in experiment [1] and in experiment [2] were 2340 µM and more than 800 µM, respectively.

Regarding `O=C(CN(Cc1ccccc1)C(=O)C1OC(OS(=O)(=O)O)C(OS(=O)(=O)O)C(OS(=O)(=O)O)C1O)NC1CCCCC1` (centres undefined), the Kd in experiment [1] was found to be 587 µM; in experiment [2], 1160 µM.

With `CC(C)(CC(=O)N(CCO[C@H]1O[C@@H](COS(=O)(=O)O)[C@@H](OS(=O)(=O)O)[C@H](OS(=O)(=O)O)[C@H]1OS(=O)(=O)O)CC(=O)NC1CCCCC1)CC(=O)N(CCO[C@H]1O[C@@H](COS(=O)(=O)O)[C@@H](OS(=O)(=O)O)[C@H](OS(=O)(=O)O)[C@H]1OS(=O)(=O)O)CC(=O)NC1CCCCC1`, the Kd in experiment [1] worked out at 10 µM; in experiment [2], 34 µM.

As for `O=C(CN(Cc1ccccc1)C(=O)C1OC(OS(=O)(=O)O)C(OS(=O)(=O)O)C(OS(=O)(=O)O)C1OS(=O)(=O)O)NCc1ccccc1` (centres undefined), the values for the Kd in experiment [1] and in experiment [2] were 104 µM and 206 µM, respectively.

As to `CC(=O)N(CC(=O)NCCO[C@H]1O[C@@H](COS(=O)(=O)O)[C@@H](OS(=O)(=O)O)[C@H](OS(=O)(=O)O)[C@H]1OS(=O)(=O)O)Cc1ccccc1`, the Kd is 34.3 µM in experiment [1] and 287 µM in experiment [2].

Turning to `CO[C@H]1O[C@@H](COCC(=O)N(CC(=O)NCCO[C@H]2O[C@@H](COS(=O)(=O)O)[C@@H](OS(=O)(=O)O)[C@H](OS(=O)(=O)O)[C@H]2OS(=O)(=O)O)Cc2ccccc2)[C@@H](OS(=O)(=O)O)[C@H](OS(=O)(=O)O)[C@H]1OS(=O)(=O)O`, the results for the Kd in experiment [1] and in experiment [2] were 4.84 µM and 16 µM, respectively.

For `CO[C@H]1O[C@@H](COCC(=O)N(CC(=O)NC2CCCCC2)[C@H]2CC[C@H](N(CC(=O)NC3CCCCC3)C(=O)COC[C@@H]3O[C@H](OC)[C@H](OS(=O)(=O)O)[C@@H](OS(=O)(=O)O)[C@@H]3OS(=O)(=O)O)CC2)[C@@H](OS(=O)(=O)O)[C@H](OS(=O)(=O)O)[C@H]1OS(=O)(=O)O`, the Kd in experiment [1] amounted to 32.6 µM; in experiment [2], 27.9 µM.

For the compound `O=C(NC1CCCCC1)C(c1ccccc1)N(Cc1ccccc1)C(=O)C1OC(OS(=O)(=O)O)C(OS(=O)(=O)O)C(OS(=O)(=O)O)C1OS(=O)(=O)O` (centres undefined), the Kd is more than 800 µM in experiment [3] and 62.5 µM in experiment [1].

As to `CO[C@H]1O[C@@H](COCC(=O)N(CC(=O)NC2CCCCC2)Cc2ccccc2)[C@@H](OS(=O)(=O)O)[C@H](OS(=O)(=O)O)[C@H]1OS(=O)(=O)O`, the Kd in experiment [1] was determined as 260 µM; in experiment [2], 200 µM.

Consider `O=C(CN(Cc1ccccc1)C(=O)CO[C@@H]1[C@H](OS(=O)(=O)O)O[C@H](COS(=O)(=O)O)[C@H](OS(=O)(=O)O)[C@H]1OS(=O)(=O)O)NCCO[C@H]1O[C@@H](COS(=O)(=O)O)[C@@H](OS(=O)(=O)O)[C@H](OS(=O)(=O)O)[C@H]1OS(=O)(=O)O`, for which the figures for the Kd in experiment [1] and in experiment [2] were 6.36 µM and 85 µM, respectively.
